# Measured values: ChEMBL document CHEMBL1828544, “Structural modification of honokiol, a biphenyl occurring in Magnolia officinalis: the evaluation of honokiol analogues as inhibitors of angiogenesis and for their cytotoxicity and structure-activity relationship” (J Med Chem, 2011)
# The source made the active and inactive calls. The calls are words filed in the database; no cut-off is given here.
# Tests used:
# Danio rerio [1] = organism: Danio rerio; experiment: Antiangiogenic activity in fli-1:enhanced GFP expressing transgenic zebrafish embryo assessed as inhibition of neovacularisation at 40 uM after 24 hrs relative to control; format: functional
# In short: (§1)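 fli-1:EGFP transgenic zebrafish embryos sorted at about 6 hpf (6 per well), exposed in embryo water to compound at 5–40 μM for 24 h. Then anesthetized with 0.05% 2-phenoxyethanol, photographed and quantified.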
# HUVEC [2] = experiment: Antimigratory activity against human HUVEC cells at 20 uM after 24 hrs by wound-healing assay; format: functional, cell-based
# In short: (§2)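 HUVEC monolayers grown overnight to confluence on 0.1% gelatin, scratched with pipet tips, washed, then kept in serum-free DMEM with compound (20 or 40 μM) for 24 h at 37 °C, 5% CO2; control serum-free DMEM. Migrated cells counted manually from images at 0 and 24 h, three random fields; three independent experiments, mean ± SE.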
# HUVEC [3] = experiment: Antiproliferative activity against human HUVEC cells after 24 hrs by MTT assay; format: functional, cell-based
# In short: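 Primary HUVECs grown on gelatin in M-199 with 20% FBS, 10 ng/mL bFGF, 2 ng/mL VEGF, 5% CO2, 37 °C. Cells (5 × 10^3/well) exposed to a range of compound concentrations for 24 h. MTT added for 3 h, formazan dissolved in DMSO, absorbance read at 570 nm. IC50 from percentage growth versus untreated control.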
# HUVEC [4] = experiment: Antimigratory activity against human HUVEC cells assessed as migration rate at 40 uM after 24 hrs by wound-healing assay relative to control; format: functional; in short: as §2
# HepG2 = experiment: Antiproliferative activity against human HepG2 cells after 24 hrs by MTT assay; format: functional, cell-based; details: HepG2, 24 h
# In short: (§3)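 Cells (5 × 10^3/well) kept at 37 °C, 5% CO2 and treated with varied compound concentrations for 24 h. MTT given for a further 3 h, precipitate dissolved in DMSO, absorbance taken at 570 nm. IC50 calculated from percentage growth relative to untreated control.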
# HUVEC [5] = experiment: Antiangiogenic activity against human HUVEC cells assessed as inhibition of tube formation at 20 uM after 12 hrs by matrigel-based assay; format: functional
# In short: (§4)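 HUVECs (1 × 10^4) in DMEM with compound (20 μM) plated on Matrigel that had set at 37 °C for 45 min; controls got DMEM alone. After 12 h at 37 °C, capillary networks were photographed and intact tubes counted in five random regions. Inhibition expressed as percentage of control.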
# Danio rerio [6] = organism: Danio rerio; experiment: Antiangiogenic activity in fli-1:enhanced GFP expressing transgenic zebrafish embryo assessed as inhibition of neovacularisation at 5 uM after 24 hrs relative to control; format: functional; in short: as §1
# Danio rerio [7] = organism: Danio rerio; experiment: Antiangiogenic activity in fli-1:enhanced GFP expressing transgenic zebrafish embryo assessed as inhibition of neovacularisation at 20 uM after 24 hrs relative to control; format: functional; in short: as §1
# [8] = Antiproliferative activity against mouse LL/2 cells after 24 hrs by MTT assay; format: functional, cell-based; details: Lewis lung carcinoma; in short: as §3
# Danio rerio [9] = organism: Danio rerio; experiment: Antiangiogenic activity in fli-1:enhanced GFP expressing transgenic zebrafish embryo assessed as inhibition of neovacularisation at 10 uM after 24 hrs relative to control; format: functional; in short: as §1
# A549 = experiment: Antiproliferative activity against human A549 cells after 24 hrs by MTT assay; format: functional, cell-based; details: A549, 24 h; in short: as §3
# HUVEC [10] = experiment: Antimigratory activity against human HUVEC cells after 24 hrs by wound-healing assay relative to honokiol; format: functional; in short: as §2
# Danio rerio [11] = organism: Danio rerio; experiment: Antiangiogenic activity in fli-1:enhanced GFP expressing transgenic zebrafish embryo assessed as inhibition of dorsal longitudinal anastomic vessel sprouts after 48 hrs; format: functional, organism-based
# In short: (§5)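 Transgenic fli-1:EGFP zebrafish embryos (GFP across endothelium) sorted at about 6 hpf, 6 per well, with dead or unhealthy ones removed. Compound (10, 20, 40 μM) added to embryo water (0.2 g/L instant ocean salt) from 6 hpf for 48 h. Embryos then anesthetized in 0.05% 2-phenoxyethanol, imaged, and intersomitic and dorsal longitudinal anastomotic vessel sprouts assessed.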
# HUVEC [12] = experiment: Antiangiogenic activity against human HUVEC cells assessed as inhibition of tube formation at 20 uM after 12 hrs by matrigel-based assay relative to honokiol; format: functional; in short: as §4
# Danio rerio [13] = organism: Danio rerio; experiment: Antiangiogenic activity in fli-1:enhanced GFP expressing transgenic zebrafish embryo assessed as inhibition of intersomitic vessel sprouts after 48 hrs; format: functional, organism-based; in short: as §5
SMILES,IC50 (HepG2),IC50 (A549),inhibition (INH) (Danio rerio [1]),Activity (HUVEC [2]),IC50 (HUVEC [3]),Migration rate relative to control (HUVEC [4]),inhibition at 20 µM (HUVEC [5]),inhibition (INH) (Danio rerio [6]),inhibition (INH) (Danio rerio [7]),IC50 [8],inhibition (INH) (Danio rerio [9]),fold change (FC) (HUVEC [10]),inhibition (Danio rerio [11]),fold change (FC) (HUVEC [12]),inhibition (Danio rerio [13])
C=CCc1ccc(O)c(-c2ccc(OC)c(CC=C)c2)c1 [METHYLHONOKIOL],55.3 µM,–,25%,Active,55.8 µM,54.2%,34.9%,<25%,25%,68.8 µM,<25%,–,–,–,–
C=CCc1cc(C=O)c(OC)c(-c2ccc(O)c(CC=C)c2)c1,20.9 µM,28.6 µM,25%,Active,32.5 µM,63.2%,82.5%,<25%,25%,20.4 µM,<25%,–,–,–,–
C=CCc1ccc(O)c(-c2ccc(O)c(CC=C)c2)c1 [HONOKIOL],–,–,–,Active,52.6 µM,38.5%,51.4%,<25%,50%,65.4 µM,25%,–,–,–,–

# Further compounds by falling IC50 (HepG2), results first:
IC50 (HepG2),IC50 (A549),SMILES,inhibition (INH) (Danio rerio [1]),Activity (HUVEC [2]),IC50 (HUVEC [3]),Migration rate relative to control (HUVEC [4]),inhibition at 20 µM (HUVEC [5]),inhibition (INH) (Danio rerio [6]),inhibition (INH) (Danio rerio [7]),IC50 [8],inhibition (INH) (Danio rerio [9]),fold change (FC) (HUVEC [10]),inhibition (Danio rerio [11]),fold change (FC) (HUVEC [12]),inhibition (Danio rerio [13])
32.9 µM,43.6 µM,C=CCc1cc(C=O)c(O)c(-c2ccc(O)c(CC=C)c2)c1,–,Active,46.2 µM,34.2%,41.2%,<25%,25%,65.3 µM,25%,–,–,–,–
10.7 µM,30.2 µM,C=CCc1cc(C=O)c(O)c(-c2cc(C=O)c(O)c(CC=C)c2)c1,–,Active,15.1 µM,21.2%,21.3%,<25%,50%,21.7 µM,25%,1.5,Dose-dependent effect,2.5,Dose-dependent effect
